ChEMBL document CHEMBL1131089, “Physical parameters and biological stability of yttrium(III) diethylenetriaminepentaacetic acid derivative conjugates” (J Med Chem, 1998)

What was measured:
[1] = Fraction of 88Y (%) released from chelate after incubation in serum for 15 hours; assay type: ADME
Procedure, shortened: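 p-Nitrobenzyl DTPA derivatives converted to p-isothiocyanato form, conjugated to antibody B72.3, labeled with 88Y. Conjugates incubated in serum 15 h; released 88Y assessed by size-exclusion HPLC (TSK 3000SW, MES/Cl− buffer 0.02 M MES, 0.15 M NaCl, pH 6.5). 88Y-albumin eluted at 7.7 min, assigned against molecular weight standard. Injectate aliquots counted for HPLC recovery.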

Mus musculus = species on record: Mus musculus; test: Percent injected dose per gram at 168 hour for mice injected with 88Y-Ligand-B 72.3; assay type: functional, organism-based
[2] = Yttrium(III) stability constant of the compound.; assay type: physicochemical
Procedure, shortened: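 Spectrophotometric competition at 25 °C, μ = 0.1 M. Y(III) (3.950 × 10⁻⁶ M) with Arsenazo III (2.00 × 10⁻⁵ M) at pH 3.90, titrated with ligand aliquots. Absorbance drop at 652 nm after each equilibration gave conditional constants, converted to log K. Y–AAIII ML and ML₂ constants and extinction coefficients first obtained by titrating dye with YCl₃.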

Row | 88Y-serum [1] [%] | Log K [2] | Compound | ID/g femur (Mus musculus) [%]
1 | 4.84 | 22.5 | CC(CN(CC(=O)O)CC(=O)O)N(CC(=O)O)CC(Cc1ccc([N+](=O)[O-])cc1)N(CC(=O)O)CC(=O)O (centres undefined) | 3
2 | – | 24.2 | O=C(O)CN(CCN(CC(=O)O)[C@@H]1CCCC[C@H]1N(CC(=O)O)CC(=O)O)CC(=O)O | –
3 | 7 | 21.7 | O=C(O)CN(CCN(CC(=O)O)C(Cc1ccc([N+](=O)[O-])cc1)CN(CC(=O)O)CC(=O)O)CC(=O)O (centres undefined) | 5.2
4 | – | 22.4 | O=C(O)CN(CCN(CC(=O)O)CC(=O)O)CCN(CC(=O)O)CC(=O)O [PENTETIC ACID] | –
5 | 3.79 | 24.7 | O=C(O)CN(CC(=O)O)[C@H](Cc1ccc([N+](=O)[O-])cc1)CN(CC(=O)O)[C@@H]1CCCC[C@H]1N(CC(=O)O)CC(=O)O | 3.6
6 | 6.27 | 22.5 | CC(CN(CC(=O)O)CC(Cc1ccc([N+](=O)[O-])cc1)N(CC(=O)O)CC(=O)O)N(CC(=O)O)CC(=O)O (centres undefined) | 2.5
7 | – | 21.5 | O=C(O)CN(CCN(CC(=O)O)CC(Cc1ccc([N+](=O)[O-])cc1)N(CC(=O)O)CC(=O)O)CC(=O)O (centres undefined) | 4.3
8 | 18.5 | 24.4 | O=C(O)CN(CC(=O)O)[C@@H](Cc1ccc([N+](=O)[O-])cc1)CN(CC(=O)O)[C@@H]1CCCC[C@H]1N(CC(=O)O)CC(=O)O | 6.1
